Series [1] in a line: folding enthalpy; higher = less favourable; fluorescence melt of hairpins on a sequencing array, two-state fit. Particulars: sodium 0.088 M. The method, boiled down:
(§1)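 Melting temperature and folding enthalpy were obtained by bootstrapped two-state fitting. Fits used Cy3 fluorescence of library hairpins with annealed Cy3 and quencher oligos on a sequenced MiSeq flow cell, imaged in 50 mM Na-HEPES pH 8.0, 25 mM NaCl in 2.5 °C steps up to 60 °C and normalised to pre-quench Cy3 and control constructs. Four replicates were combined by inverse-variance weighting, and fitted temperatures were raised by 9.35 °C to match UV melts.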

A short description of series [2]: melting temperature; fluorescence melt of hairpins on a sequencing array, two-state fit, raised by 9.35 °C to match UV melts. Particulars: sodium 0.088 M. In outline: as §1

We go through 30 sequences from the array DNA melting data of Ke et al. (doi:10.1101/2024.01.08.574731).

As for GACTATCCGAAAGGAGTC (((..(((....)))))), the folding enthalpy in series [1] was -17 kcal/mol. The Tm in series [2] came to 34.1 °C.

Regarding GACTATGGAAACGTAGTC (((((.(....).))))), the folding enthalpy in series [1] was -32.4 kcal/mol. The Tm in series [2] was found to be 42 °C.

As to GACTCACGAAAGTGGTC (((.(((....)))))), the folding enthalpy in series [1] is -20 kcal/mol. Moreover, the Tm in series [2] was found to be 46.6 °C.

As to GACTCCCGAAAGGGTGTC (((.(((....))).))), the folding enthalpy in series [1] was -33.1 kcal/mol. In addition, the Tm in series [2] is 58.3 °C.

With GACTCCGAAAGGAGAGTC ((((((....)))..))), the folding enthalpy in series [1] was -12.9 kcal/mol. Besides, the Tm in series [2] amounted to 43 °C.

GACTCCGGAAACAGAGTC (((((.(....).))))): the folding enthalpy in series [1] is -36.5 kcal/mol. Further, the Tm in series [2] was 40.1 °C.

On to GACTCGCGAAAGCGTGTC (((.(((....))).))), for which, in series [1], the folding enthalpy is -27.1 kcal/mol. Moreover, the Tm in series [2] stood at 63.3 °C.

As to GACTCGGCGAAAGCCGTC (((..(((....)))))), the folding enthalpy in series [1] is -4.78 kcal/mol. Further, the Tm in series [2] stood at 36.2 °C.

With GACTCGGGAAACCAAGTC ((((.((....)).)))), the folding enthalpy in series [1] is -25 kcal/mol. In addition, the Tm in series [2] was 37.6 °C.

In the case of GACTCGGGAAACCGAACC (..((((....))))..), the folding enthalpy in series [1] was -9.35 kcal/mol. Further, the Tm in series [2] was found to be 22.6 °C.

Turning to GACTCGGGAAACCGGGTC (((.(((....))).))), the folding enthalpy in series [1] is -40.6 kcal/mol. Moreover, the Tm in series [2] was found to be 55.1 °C.

For GACTCTGGAAACGGAGTC (((((.(....).))))), in series [1], the folding enthalpy was -46.5 kcal/mol. Further, the Tm in series [2] is 50.3 °C.

As for GACTGACGAAAGTCTGTC (((.(((....))).))), the folding enthalpy in series [1] is -36.7 kcal/mol. The Tm in series [2] was found to be 54.9 °C.

With GACTGAGGAAACCCAGTC (((((.(....).))))), the folding enthalpy in series [1] is -33.7 kcal/mol. For the same sequence, in series [2], the Tm turned out to be 44.8 °C.

As for GACTGAGGAAACTCAGCC (.(((((....))))).), in series [1], the folding enthalpy is -16.9 kcal/mol. Further, in series [2], the Tm was determined as 43.4 °C.

Regarding GACTGCACGAAAGTGGTC (((..(((....)))))), in series [1], the folding enthalpy is -13.9 kcal/mol. Further, in series [2], the Tm amounted to 35.3 °C.

On to GACTGCCGAAAGGCTGTC (((.(((....))).))), for which the folding enthalpy in series [1] is -30.9 kcal/mol. For the same sequence, the Tm in series [2] was 63.2 °C.

For the sequence GACTGCGAAAGCACCGTC ((((((....)))..))), the folding enthalpy in series [1] was -10.7 kcal/mol. Moreover, in series [2], the Tm is 37.6 °C.

For GACTGCGAAAGCACGGTC ((((((....)))..))), in series [1], the folding enthalpy was -12.4 kcal/mol. The Tm in series [2] was 42.4 °C.

Turning to GACTGCGAAAGCAGGGTC ((((((....)))..))), in series [1], the folding enthalpy was -12.4 kcal/mol. Moreover, the Tm in series [2] amounted to 62.2 °C.

GACTGCGAAAGCAGGTC ((((((....))).))): in series [1], the folding enthalpy is -13.1 kcal/mol. Besides, in series [2], the Tm was 58.1 °C.

As to GACTGCGAAAGCAGTGTC ((((((....)))..))), in series [1], the folding enthalpy was -10.2 kcal/mol. Besides, the Tm in series [2] was 58.6 °C.

For the sequence GACTGCGGAAACACAGTC (((((.(....).))))), the folding enthalpy in series [1] is -26.8 kcal/mol. In addition, in series [2], the Tm was 47.4 °C.

For the sequence GACTGCGGAAACGCAACC (..((((....))))..), the folding enthalpy in series [1] was -9.21 kcal/mol. In addition, in series [2], the Tm came to 25.1 °C.

As to GACTGCGGAAACGCGGTC (((.(((....))).))), the folding enthalpy in series [1] was -34.1 kcal/mol. Besides, the Tm in series [2] turned out to be 63.5 °C.

Regarding GACTGGGGAAACCCGGTC (((.(((....))).))), the folding enthalpy in series [1] was -41.7 kcal/mol. For the same sequence, in series [2], the Tm was determined as 54.1 °C.

For the sequence GACTGGGGAAACTCAGTC (((((.(....).))))), the folding enthalpy in series [1] was -40.5 kcal/mol. Moreover, the Tm in series [2] is 49.9 °C.

Regarding GACTGGGGAAACTCGGTC (((.(.(....).).))), the folding enthalpy in series [1] is -21.3 kcal/mol. The Tm in series [2] turned out to be 38.5 °C.

As for GACTTACGAAAGTAGGTC (((.(((....))).))), the folding enthalpy in series [1] was -27.5 kcal/mol. For the same sequence, the Tm in series [2] was 49.3 °C.

As for GACTTACGAAAGTAGTC (((.(((....)))))), the folding enthalpy in series [1] was -26.8 kcal/mol. Moreover, the Tm in series [2] was 43.1 °C.
